This note sets out measurements from ChEMBL document CHEMBL1126657, “Benzylamine antioxidants: relationship between structure, peroxyl radical scavenging, lipid peroxidation inhibition, and cytoprotection” (1993).

SMILES strings stand for the structures. In brackets after ≈: the same amount, converted by molar mass. Activity calls are given as the source filed them.

For test [1], the species on record is Rattus norvegicus. As to the kind of experiment: Percent viability of rat hippocampal neurons exposed to hydrogen peroxide (50 uM) in the presence of the test agent (5 uM). The format is functional. An outline of the steps:
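Primary rat hippocampal neuron cultures were given test agent (5 μM) and exposed for 15 min to H2O2 (50 μM). Survival was scored by vital dye staining 18 h later. n = 3 cultures prepared on different days, mean ± SD.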

Test [2] is filed under the species Oryctolagus cuniculus. As to the kind of experiment: Inhibition of iron-dependent peroxidation of rabbit vesicular membrane lipids (minimum test concentration that gave greater than 50% inhibition). The format is functional. An outline of the steps:
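Lipids from rabbit brain vesicular membranes were peroxidized in an iron-dependent system. Value is the minimum tested concentration giving ≥50% inhibition (μM), n = 3.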

Test [3] in a line: percent inhibition of 2,2'-azobis(2-amidinopropane)dihydrochloride induced decay of (R)-phycoerythrin fluorescence emission. The format is functional. Details: concentration or dose not given beside the values. To be noted: dose or concentration not given here. An outline of the steps:
(§1)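 R-PE (4.5 × 10⁻⁸ M stock) was mixed with test agent (3 μM stock; 1 μM final) in 75 mM phosphate buffer pH 7.0 and equilibrated 5 min at 37 °C. AAPH (12 mM stock, freshly made) was then added. Fluorescence (ex 544, em 590 nm) was read every 5 min for 25 min and normalized to 0 min. Percent inhibition at 15 min = (sample − AAPH)/(control − AAPH) × 100, n = 4.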

The subject of test [4] is Rattus norvegicus. Nature of the test: Hypotensive effect in anesthetized normotensive rat expressed as effective dose. The format is functional.
The test system of test [5] is Rattus norvegicus. Nature of the test: Hypotensive effect in anesthetized normotensive rat expressed as effective dose; No effect. The format is functional, organism-based.
A short description of test [6]: Percent inhibition of 2,2'-azobis(2-amidinopropane)dihydrochloride induced decay of (R)-phycoerythrin fluorescence emission. The format is functional. The arrangement: concentration or dose not given beside the values. The settings on record: dose or concentration not given here. An outline of the steps:
as §1

Test [7] relates to Rattus norvegicus. As to the kind of experiment: Hypotensive effect in up to 0.1 mg/kg, slight pressor response (~16-17%) at 1 mg/kg. The format is functional, organism-based.
In test [8] the test system is Rattus norvegicus. As to the kind of experiment: Hypotensive effect in anesthetized normotensive rat expressed as effective dose; Study. The format is functional, organism-based.

Usually MIC stands for the smallest concentration in the dilution series that meets the test's criterion for growth inhibition. As usually defined, the inhibition is the share of the control response that was lost under treatment. On to `CCCCCCCOc1c(O)cc(CN2CCN(CCO)CC2)cc1O.Cl.Cl`, for which, in test [1], the Cell viability turned out to be 50.3%. In addition, inhibition of growth in test [2] (MIC) required 30 µM. In test [3], this molecule yielded an inhibition of 60.3%.
As to `CCCCCCCNCc1cc(OC(C)C)c(O)c(OC(C)C)c1.Cl`, the Cell viability in test [1] is 43.5%. Inhibition of growth in test [2] (MIC) required 10 µM. For the same molecule, in test [4], the ED20 was more than 1 mg/kg.
Turning to `CCOc1cc(CN(C)C)cc(OCC)c1O.Cl`, the Cell viability in test [1] is recorded as 14.7%. For the same molecule, in test [2], the MIC amounted to 100 µM. Further, the ED20 entry in test [5] was “inactive”. This molecule came in with an inhibition in test [6] of 71.6%.
Consider `CCCNCc1cc(OC)c(O)c(OC)c1.Cl`, for which the Cell viability in test [1] is given as 13.3%. Further, in test [2], the MIC was more than 100 µM. In test [5], the ED20 entry is “inactive”. The inhibition in test [6] was 80.1%.
Turning to `CCCCCCOc1cc(CN(C)C)cc(OCCCCCC)c1O.Cl`, in test [1], the Cell viability was found to be 73.1%. In addition, in test [2], 1 µM was the least that counted as inhibitory (MIC). The ED20 in test [4] came to 0.36 mg/kg. In test [3], this molecule came in with an inhibition of 17.6%.
`CCCCCCCOc1cc(CN(C)C)cc(OCCCCCCC)c1O.Cl`: in test [1], the Cell viability stood at 75.7%. Further, 1 µM was the least that counted as inhibitory in test [2] (MIC). In test [3], the inhibition is 7.2%.
As for `CC(C)Oc1cc(CN(C)C)cc(OC(C)C)c1O.Cl`, in test [1], the Cell viability came to 35.8%. In addition, the MIC in test [2] is more than 100 µM. Further, the ED20 result in test [5] was “inactive”. In addition, the inhibition in test [6] was determined as 69.3%.
Consider `CCCCN(CCCC)Cc1cc(OC)c(O)c(OC)c1.Cl`, for which, in test [1], the Cell viability is given as 26.4%. For the same molecule, in test [2], the MIC was more than 100 µM. In addition, in test [5], the ED20 result was “inactive”. For the same molecule, in test [6], the inhibition came to 66.6%.
Take `CCCCOc1cc(CN(C)C)cc(OCCCC)c1O.Cl`: the Cell viability in test [1] was determined as 35.8%. The same molecule displayed an MIC in test [2] of 10 µM. Moreover, the ED20 in test [4] was 1 mg/kg. The molecule also yielded an inhibition in test [6] of 73.3%.
As to `CCN(CC)Cc1cc(OC)c(O)c(OC)c1.Cl`, the Cell viability in test [1] is 3.7%. This molecule showed an MIC in test [2] of more than 100 µM. Further, the ED20 entry in test [5] was “inactive”. The inhibition in test [6] was 66.7%.
With `CCCCCCCOc1cc(CN2CCN(CCO)CC2)cc(OC)c1O.Cl.Cl`, in test [1], the Cell viability is on record as 63%. Besides, 2.3 µM was the least that counted as inhibitory in test [2] (MIC). The ED20 in test [4] was more than 1 mg/kg. In addition, in test [3], the inhibition was determined as 64.4%.
For `COc1cc(CN(C)C)cc(OC)c1O.Cl`, the Cell viability in test [1] came to 5.2%. Further, the MIC in test [2] is more than 100 µM. In test [5], the ED20 entry was “inactive”. The same molecule gave an inhibition in test [6] of 69%.
Regarding `CNCc1cc(OC)c(O)c(OC)c1.Cl`, the Cell viability in test [1] is listed as 7.5%. For the same molecule, the MIC in test [2] was more than 100 µM. The ED20 entry in test [5] was “inactive”. In addition, the inhibition in test [6] was 75.8%.
As to `CCCCCCCCCNCc1cc(OC)c(O)c(OC)c1.Cl`, the Cell viability in test [1] turned out to be 47.1%. This molecule returned an MIC in test [2] of 5.3 µM. For the same molecule, the inhibition in test [3] was 52.9%. For the same molecule, the ED20 result in test [7] is on record as “Pressor”.
For the molecule `CCCCCCNCc1cc(OC)c(O)c(OC)c1.Cl`, the Cell viability in test [1] is given as 42.6%. This molecule showed an MIC in test [2] of 100 µM. In test [5], the ED20 entry is “inactive”. The same molecule displayed an inhibition in test [6] of 65.2%.
On to `CCCCCCCCNCc1cc(OC)c(O)c(OC)c1.Cl`, for which the Cell viability in test [1] was found to be 59.8%. In test [2], this molecule came in with an MIC of 10 µM. The inhibition in test [3] was determined as 60.9%. For the same molecule, the ED20 result in test [7] is “Pressor”.
Consider `CC(C)Oc1cc(CN2CCN(CCO)CC2)cc(OC(C)C)c1O.Cl.Cl`, for which the Cell viability in test [1] is given as 45.3%. Also, the MIC in test [2] was more than 100 µM. For the same molecule, the ED20 result in test [5] was “inactive”. The molecule further displayed an inhibition in test [6] of 71.6%.
In the same order, the values of `CCCCNCc1cc(OC)c(O)c(OC)c1.Cl` are 17.1%, more than 100 µM, “inactive” and 62.4%.
In the same order, the values of `COc1cc(CN(CC(C)C)CC(C)C)cc(OC)c1O.Cl` are 28.7%, 30 µM, “inactive” and 63.7%.
Consider `CCNCc1cc(OC)c(O)c(OC)c1.Cl`, for which the Cell viability in test [1] amounted to 3.1%. In test [2], this molecule returned an MIC of more than 100 µM. Besides, the ED20 result in test [5] is “inactive”. Further, the inhibition in test [6] was found to be 71.8%.
For `CCCCCCCOc1cc(CN(C)C)cc(OC)c1O.Cl`, the Cell viability in test [1] was 44%. In test [2], this molecule gave an MIC of 2.3 µM. Besides, in test [4], the ED20 is more than 1 mg/kg. Further, in test [3], the inhibition turned out to be 62.5%.
For the molecule `CN(C)Cc1cc(OC2CCCC2)c(O)c(OC2CCCC2)c1.Cl`, the Cell viability in test [1] was 28.9%. In addition, the ED20 entry in test [8] was “Study”. The molecule further yielded an MIC in test [2] of 10 µM. For the same molecule, the inhibition in test [6] came to 74.3%.
Turning to `CCCN(CCC)Cc1cc(OC)c(O)c(OC)c1.Cl`, in test [1], the Cell viability came out at 5.4%. This molecule also had an MIC in test [2] of more than 100 µM. Besides, the ED20 result in test [5] was “inactive”. In test [6], this molecule yielded an inhibition of 63.7%.
Regarding `CCCCCN(CCCCC)Cc1cc(OC)c(O)c(OC)c1.Cl`, the Cell viability in test [1] is 35.5%. Besides, in test [2], the MIC is 30 µM. The molecule also yielded an ED20 in test [4] of more than 1 mg/kg. Further, the inhibition in test [6] was 50.6%.
In the case of `CCCCCCCOc1c(O)cc(CN(C)C)cc1O.Cl`, the Cell viability in test [1] was 47%. Moreover, in test [2], it took 30 µM to inhibit growth (MIC). The same molecule gave an inhibition in test [3] of 43.8%.
In the case of `CCCCCNCc1cc(OC(C)C)c(O)c(OC(C)C)c1.Cl`, the Cell viability in test [1] turned out to be 42.8%. Besides, the MIC in test [2] stood at 30 µM. Besides, the ED20 in test [4] was more than 1 mg/kg.
In the case of `CCCCCNCc1cc(OC)c(O)c(OC)c1.Cl`, in test [1], the Cell viability is recorded as 29%. In test [2], this molecule gave an MIC of more than 100 µM. Also, the ED20 entry in test [5] is “inactive”. Moreover, in test [6], the inhibition was found to be 61.6%.
The molecule `CCCOC(=O)c1cc(O)c(O)c(O)c1` [PROPYL GALLATE] had an MIC in test [2] of 3 µM (≈ 0.637 µg/mL). In addition, the inhibition in test [3] was 40%.
As to `CCCCCOc1cc(CN(C)C)cc(OCCCCC)c1O.Cl`, the Cell viability in test [1] is 51.2%. In addition, the ED20 result in test [8] is reported as “Study”. In test [2], this molecule showed an MIC of 2.3 µM. The molecule also came in with an inhibition in test [6] of 44.9%.
On to `CCC(CC)Oc1cc(CN(C)C)cc(OC(CC)CC)c1O.Cl`, for which, in test [1], the Cell viability stood at 15.2%. In test [2], this molecule displayed an MIC of 10 µM. The ED20 in test [4] worked out at 0.42 mg/kg. The molecule also gave an inhibition in test [6] of 66.8%.
As for `CCCCCCCNCc1cc(OC)c(O)c(OC)c1.Cl`, the Cell viability in test [1] is 48.3%. In test [2], 30 µM was the least that counted as inhibitory (MIC). The molecule also had an inhibition in test [3] of 63.5%.
As to `CCCOc1cc(CN(C)C)cc(OCCC)c1O.Cl`, in test [1], the Cell viability amounted to 31.3%. Also, in test [2], it took 30 µM to inhibit growth (MIC). For the same molecule, the ED20 in test [4] came out at 1 mg/kg. This molecule yielded an inhibition in test [6] of 91.8%.
